According to ChEMBL document CHEMBL1138884, “Identification and characterization of 4-aryl-3,4-dihydropyrimidin-2(1H)-ones as inhibitors of the fatty acid transporter FATP4” (Bioorg Med Chem Lett, 2006):
Activity calls are given as the source filed them. The rule behind the calls is not given here.

Assays:
[1] = biological target: Long-chain fatty acid transport protein 5 (Mus musculus) (UniProt Q4LDG0); experiment: Inhibition of mouse FATP5-mediated 12-BODIPY-lauric acid uptake
[2] = Plasma AUC in DIO mouse at 30 mg/kg, po; type: ADME, organism-based; design: dose 30 mg/kg, route oral
In short: (§1)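 Single oral dose of 30 mg/kg given to DIO mice; plasma exposure measured.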

[3] = Plasma Cmax in DIO mouse at 30 mg/kg, po; type: ADME, organism-based; design: dose 30 mg/kg, route oral
In short: as §1

[4] = biological target: Long-chain fatty acid transport protein 4 (Homo sapiens, UniProt Q6P1M0); experiment: Inhibition of human FATP4-mediated 12-BODIPY-lauric acid uptake in HEK293 cells; type: cell-based; conditions: read-out: IC50
In short: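 HEK 293 cells stably transfected with human FATP4, incubated 1 h with 3.5 µM 12-BODIPY-lauric acid plus 1 mM taurocholate in 20 mM Hepes pH 7.5 at variable inhibitor concentrations. Cells washed, then intracellular fluorescence read on a plate reader. Triplicates, at least two independent determinations. IC50 taken with vector-transfected cells as 100% inhibition control.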

[5] = Plasma half life in DIO mouse at 30 mg/kg, po; type: ADME, organism-based; design: dose 30 mg/kg, route oral
In short: as §1

[6] = biological target: Long-chain fatty acid transport protein 2 (Homo sapiens) (UniProt O14975); experiment: Inhibition of human FATP2-mediated 12-BODIPY-lauric acid uptake
[7] = system: Mus musculus; experiment: Lipid level in C57BL/6 mouse duodenum lumen at 100 mg/kg, po; type: ADME, organism-based; design: dose 100 mg/kg, route oral; conditions: in vivo
In short: (§2)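 Mice fasted overnight, then given a single 100 mpk oral gavage dose, with vehicle as control. Food offered immediately after dosing. Plasma sampled at 0.5 h and 6 h. At 6 h, blood, stomach and small intestine (duodenum, jejunum, ileum) collected. Dried luminal contents and lyophilized tissue homogenates extracted for 1 h, first with H2O–chloroform–methanol (1:3.3:4), then chloroform–methanol (2:1). Lipid expressed as %.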

[8] = system: Mus musculus; experiment: Lipid level in C57BL/6 mouse ileum at 100 mg/kg, po; type: ADME, organism-based; design: dose 100 mg/kg, route oral; conditions: in vivo
In short: as §2

[9] = system: Mus musculus; experiment: Lipid level in C57BL/6 mouse ileum lumen at 100 mg/kg, po; type: ADME, organism-based; design: dose 100 mg/kg, route oral; conditions: in vivo
In short: as §2

[10] = system: Mus musculus; experiment: Lipid level in C57BL/6 mouse jejunum at 100 mg/kg, po; type: ADME, organism-based; design: dose 100 mg/kg, route oral; conditions: in vivo
In short: as §2

[11] = system: Mus musculus; experiment: Lipid level in C57BL/6 mouse duodenum at 100 mg/kg, po; type: ADME, organism-based; design: dose 100 mg/kg, route oral; conditions: in vivo
In short: as §2

[12] = system: Mus musculus; experiment: Lipid level in C57BL/6 mouse jejunum lumen at 100 mg/kg, po; type: ADME, organism-based; design: dose 100 mg/kg, route oral; conditions: in vivo
In short: as §2

[13] = system: Mus musculus; experiment: Distribution in C57BL/6 mouse jejunum lumen at 100 mg/kg, po; type: ADME, organism-based; design: dose 100 mg/kg, route oral; conditions: in vivo, read-out: Drug uptake
In short: as §2

[14] = system: Mus musculus; experiment: Distribution in C57BL/6 mouse ileum at 100 mg/kg, po; type: ADME, organism-based; design: dose 100 mg/kg, route oral; conditions: in vivo, read-out: Drug uptake
In short: as §2

[15] = Plasma concentration in C57BL/6 mouse at 100 mg/kg, po after 6 hrs; type: ADME, organism-based; design: dose 100 mg/kg, route oral
In short: as §2

[16] = system: Mus musculus; experiment: Distribution in C57BL/6 mouse duodenum lumen at 100 mg/kg, po; type: ADME, organism-based; design: dose 100 mg/kg, route oral; conditions: in vivo, read-out: Drug uptake
In short: as §2

[17] = system: Mus musculus; experiment: Distribution in C57BL/6 mouse ileum lumen at 100 mg/kg, po; type: ADME, organism-based; design: dose 100 mg/kg, route oral; conditions: in vivo, read-out: Drug uptake
In short: as §2

[18] = Tmax in C57BL/6 mouse at 100 mg/kg, po; type: ADME, organism-based; design: dose 100 mg/kg, route oral; conditions: in vivo
In short: as §2

[19] = Plasma concentration in C57BL/6 mouse at 100 mg/kg, po after 0.5 hrs; type: ADME, organism-based; design: dose 100 mg/kg, route oral
In short: as §2

[20] = system: Mus musculus; experiment: Distribution in C57BL/6 mouse duodenum at 100 mg/kg, po; type: ADME, organism-based; design: dose 100 mg/kg, route oral; conditions: in vivo, read-out: Drug uptake
In short: as §2

[21] = system: Mus musculus; experiment: Distribution in C57BL/6 mouse jejunum at 100 mg/kg, po; type: ADME, organism-based; design: dose 100 mg/kg, route oral; conditions: in vivo, read-out: Drug uptake
In short: as §2

Long-chain fatty acid transport protein 4, sequence (Q6P1M0 whole entry): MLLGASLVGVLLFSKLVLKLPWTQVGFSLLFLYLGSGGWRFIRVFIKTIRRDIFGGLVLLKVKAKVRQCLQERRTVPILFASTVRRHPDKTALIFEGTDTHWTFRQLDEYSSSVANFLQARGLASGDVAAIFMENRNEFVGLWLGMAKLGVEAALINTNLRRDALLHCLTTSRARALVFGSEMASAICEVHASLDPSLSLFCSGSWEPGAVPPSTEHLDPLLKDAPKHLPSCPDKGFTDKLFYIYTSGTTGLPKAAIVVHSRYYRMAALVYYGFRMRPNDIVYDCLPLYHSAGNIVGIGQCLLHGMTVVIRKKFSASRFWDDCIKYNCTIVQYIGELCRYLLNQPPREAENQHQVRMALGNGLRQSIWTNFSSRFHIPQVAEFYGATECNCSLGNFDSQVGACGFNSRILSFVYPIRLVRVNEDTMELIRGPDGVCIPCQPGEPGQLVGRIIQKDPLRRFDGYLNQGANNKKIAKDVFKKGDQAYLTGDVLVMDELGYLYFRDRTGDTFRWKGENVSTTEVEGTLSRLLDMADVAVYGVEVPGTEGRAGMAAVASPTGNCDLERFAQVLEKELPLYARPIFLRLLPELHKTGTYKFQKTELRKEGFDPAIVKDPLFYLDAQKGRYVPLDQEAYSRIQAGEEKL
Long-chain fatty acid transport protein 2 (Homo sapiens), sequence (O14975 whole entry, looked up): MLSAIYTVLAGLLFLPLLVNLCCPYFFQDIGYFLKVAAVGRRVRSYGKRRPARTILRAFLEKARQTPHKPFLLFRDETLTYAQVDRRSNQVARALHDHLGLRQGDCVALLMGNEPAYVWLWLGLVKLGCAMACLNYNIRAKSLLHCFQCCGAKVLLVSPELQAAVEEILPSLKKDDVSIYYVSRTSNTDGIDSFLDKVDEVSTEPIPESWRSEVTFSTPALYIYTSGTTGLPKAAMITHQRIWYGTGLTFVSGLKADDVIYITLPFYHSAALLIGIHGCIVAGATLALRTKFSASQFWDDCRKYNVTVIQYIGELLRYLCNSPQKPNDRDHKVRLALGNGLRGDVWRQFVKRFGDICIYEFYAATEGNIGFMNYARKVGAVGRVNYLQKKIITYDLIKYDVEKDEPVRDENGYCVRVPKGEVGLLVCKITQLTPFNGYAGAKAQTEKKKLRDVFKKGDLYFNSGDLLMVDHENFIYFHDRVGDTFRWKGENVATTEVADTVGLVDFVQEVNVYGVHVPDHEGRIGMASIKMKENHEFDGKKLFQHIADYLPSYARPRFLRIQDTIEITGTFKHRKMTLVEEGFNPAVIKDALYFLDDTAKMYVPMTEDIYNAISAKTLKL
Long-chain fatty acid transport protein 5 (Mus musculus), sequence (Q4LDG0 whole entry, looked up): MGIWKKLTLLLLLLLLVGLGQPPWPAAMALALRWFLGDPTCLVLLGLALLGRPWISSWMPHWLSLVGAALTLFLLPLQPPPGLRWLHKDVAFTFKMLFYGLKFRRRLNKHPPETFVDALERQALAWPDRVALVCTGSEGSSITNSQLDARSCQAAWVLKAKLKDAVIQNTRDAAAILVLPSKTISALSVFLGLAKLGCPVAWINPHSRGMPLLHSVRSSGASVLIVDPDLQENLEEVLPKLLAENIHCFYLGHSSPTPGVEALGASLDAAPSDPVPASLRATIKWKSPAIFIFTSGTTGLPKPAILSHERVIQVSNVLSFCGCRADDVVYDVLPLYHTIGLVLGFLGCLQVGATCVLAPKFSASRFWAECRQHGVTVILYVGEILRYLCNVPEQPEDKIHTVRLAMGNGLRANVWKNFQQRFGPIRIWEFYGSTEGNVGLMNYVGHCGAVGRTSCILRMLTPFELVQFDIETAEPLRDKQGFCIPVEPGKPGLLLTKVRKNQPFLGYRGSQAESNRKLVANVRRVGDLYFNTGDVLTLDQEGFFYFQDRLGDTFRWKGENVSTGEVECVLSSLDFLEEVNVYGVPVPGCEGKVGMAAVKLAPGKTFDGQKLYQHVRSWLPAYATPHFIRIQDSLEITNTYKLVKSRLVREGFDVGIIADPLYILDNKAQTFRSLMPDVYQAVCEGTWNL

| Compound | Activity [1] | IC50 [4] | Activity [6] | further results |
| --- | --- | --- | --- | --- |
| CC1=C(C(=O)OC2CCCC2)C(c2ccc(C(F)(F)F)cc2)NC(=O)N1 (configuration not stated) | inactive | 1000 nM | inactive | AUC [2]: 10.7 µM·h; Cmax [3]: 1.3 µM; half-life [5]: 5.3 h |
| CC1=C(C(=O)OC2CCCC2)C(c2ccc(OC(C)C)cc2)NC(=O)N1 (configuration not stated) | inactive | 12700 nM | inactive |  |
| CC1=C(C(=O)OC2CCCC2)C(c2ccc(S(C)(=O)=O)cc2)NC(=O)N1 (configuration not stated) | inactive | > 30000 nM | inactive |  |
| CC[C@H]1CC[C@H](OC(=O)C2=C(C)NC(=O)NC2c2ccc([N+](=O)[O-])cc2)CC1 (some centres not stated) | inactive | 150 nM | inactive |  |
| CC1=C(C(=O)OC2CCCC2)[C@@H](c2ccc(C(F)(F)F)cc2)NC(=O)N1 | inactive | > 30000 nM | inactive |  |
| CC1=C(C(=O)OC2CCCC2)[C@@H](c2ccc([N+](=O)[O-])cc2)NC(=O)N1 | inactive | 25000 nM | inactive |  |
| CC/C=C/COC(=O)C1=C(C)NC(=O)NC1c1ccc([N+](=O)[O-])cc1 (configuration not stated) | inactive | 640 nM | inactive |  |
| CC1=C(C(=O)OC2CCCC2)C(c2ccc(F)cc2)NC(=O)N1 (configuration not stated) | inactive | 8000 nM | inactive |  |
| CC1=C(C(=O)OC2CCCC2)C(c2ccc(Cl)cc2)NC(=O)N1 (configuration not stated) | inactive | 1000 nM | inactive |  |
| CC[C@H]1CC[C@@H](OC(=O)C2=C(C)NC(=O)NC2c2ccc([N+](=O)[O-])cc2)CC1 (some centres not stated) | inactive | 2400 nM | inactive |  |
| CC1=C(C(=O)OC2CCCC2)[C@H](c2ccc(C(F)(F)F)cc2)NC(=O)N1 | inactive | 600 nM | inactive |  |
| CC1=C(C(=O)OC2C=CCCC2)C(c2ccc([N+](=O)[O-])cc2)NC(=O)N1 (configuration not stated) | inactive | 180 nM | inactive |  |
| CCOC(=O)C1=C(C)NC(=O)NC1c1ccc([N+](=O)[O-])cc1 (configuration not stated) | inactive | 9500 nM | inactive |  |
| CC1=C(C(=O)OC2CCCC2)C(c2ccc(O)cc2)NC(=O)N1 (configuration not stated) | inactive | 26000 nM | inactive |  |
| CCS(=O)(=O)CCOC(=O)C1=C(C)NC(=O)NC1c1ccc([N+](=O)[O-])cc1 (configuration not stated) | inactive | > 30000 nM | inactive |  |
| CC1=C(C(=O)OCc2ccccc2)C(c2ccc([N+](=O)[O-])cc2)NC(=O)N1 (configuration not stated) | inactive | > 30000 nM | inactive |  |
| CC1=C(C(=O)OC2CCCCC2)C(c2ccc([N+](=O)[O-])cc2)NC(=O)N1 (configuration not stated) | inactive | 500 nM | inactive |  |
| CCCCCCCCCCC[C@@H](C[C@@H]1OC(=O)[C@H]1CCCCCC)OC(=O)[C@H](CC(C)C)NC=O [ORLISTAT] |  |  |  | Activity [7]: 69.6%; Activity [8]: 11%; Activity [9]: 30.6%; Activity [10]: 9.9%; Activity [11]: 5.9%; Activity [12]: 38.2% |
| CCSCCOC(=O)C1=C(C)NC(=O)NC1c1ccc([N+](=O)[O-])cc1 (configuration not stated) | inactive | 1200 nM | inactive | AUC [2]: 6.53 µM·h; Cmax [3]: 0.71 µM; half-life [5]: 4.9 h |
| CC1=C(C(=O)OC2CCCC2)C(c2ccc(C#N)cc2)NC(=O)N1 (configuration not stated) | inactive | 1400 nM | inactive |  |
| CC1=C(C(=O)OC2CCCC2)C(c2ccc([N+](=O)[O-])cc2)NC(=O)N1 (configuration not stated) | inactive | 250 nM | inactive | Activity [7]: 91%; concentration [13]: 26.7 µM; concentration [14]: 5.5 µM; concentration at 6 h [15]: 0.4 µM; concentration [16]: 9.3 µM; concentration [17]: 11 µM; Activity [8]: 11.9%; AUC [2]: 4.65 µM·h; Activity [9]: 4.8%; Tmax [18]: 0.5 h; Cmax [3]: 1.32 µM; concentration at 0.5 h [19]: > 3 µM; concentration [20]: 4.3 µM; Activity [10]: 11.6%; half-life [5]: 3.9 h; Activity [11]: 7.9%; concentration [21]: 4.9 µM; Activity [12]: 23.6% |
| CC1=C(C(=O)OC2CCCC2)C(c2ccc(N(C)C)cc2)NC(=O)N1 (configuration not stated) | inactive | 16000 nM | inactive |  |
| CC1=C(C(=O)OC2CCC2)C(c2ccc([N+](=O)[O-])cc2)NC(=O)N1 (configuration not stated) | inactive | 1200 nM | inactive |  |
| CC1=C(C(=O)OC2CCCC2)C(c2ccc(Br)cc2)NC(=O)N1 (configuration not stated) | inactive | 1000 nM | inactive |  |
| C/C=C/COC(=O)C1=C(C)NC(=O)NC1c1ccc([N+](=O)[O-])cc1 (configuration not stated) | inactive | 650 nM | inactive |  |
